Test results published in ChEMBL document CHEMBL5058577, “EUbOPEN Chemogenomics Library 2 (Multiplex)” (2022).

Test system: U2OS
Assay: Multiplex assay against U2OS
Type: toxicity, cell-based
Conditions: human
In short: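 Hoechst33342, BioTracker Green Microtubule Cytoskeleton Dye, MitoTracker Red and Annexin V Alexa Fluor 680 were added to live cells at seeding, and imaging on a CQ1 microscope at 37°C and 5% CO2 followed compound addition. Gating by CellPathfinder machine learning separated cells into Hoechst high-intensity objects or normal cells, then normal cells into healthy, pyknosed or fragmented nuclei, then pyknosed cells into mitotic or apoptotic. Per cents of healthy-nucleus cells are reported for the tubulin, mitochondrial-mass and membrane-permeability phenotypes.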

[1] = 12 h, 1 µM, compound concentration 1 uM, replicate 1
[2] = 12 h, 1 µM, compound concentration 1 uM, replicate 2
[3] = 12 h, 10 µM, compound concentration 10 uM, replicate 1
[4] = 12 h, 10 µM, compound concentration 10 uM, replicate 2
[5] = 24 h, 1 µM, compound concentration 1 uM, replicate 1
[6] = 24 h, 1 µM, compound concentration 1 uM, replicate 2
[7] = 24 h, 10 µM, compound concentration 10 uM, replicate 1
[8] = 24 h, 10 µM, compound concentration 10 uM, replicate 2
[9] = 48 h, 1 µM, compound concentration 1 uM, replicate 1
[10] = 48 h, 1 µM, compound concentration 1 uM, replicate 2
[11] = 48 h, 10 µM, compound concentration 10 uM, replicate 1
[12] = 48 h, 10 µM, compound concentration 10 uM, replicate 2

SMILES: O=c1ccc2ccc(OCCCCN3CCN(c4cccc5sccc45)CC3)cc2[nH]1 [BREXPIPRAZOLE]
- Population Apoptotic (%) [1]: 73%
- Population Fragmented Nuclei (%) [1]: 23%
- Population Healthy Nuclei (%) [1]: 62%
- Population Hoechst High Intensity Objects (%) [1]: 6%
- Population Membrane Permeable-Phenotype (%) [1]: 40%
- Population Mitochondria Different-Phenotype (%) [1]: 19%
- Population Mitotic Cells (%) [1]: 26%
- Population Normal (%) [1]: 93%
- Population Pyknosed Nuclei (%) [1]: 13%
- Population Tubulin-Different-Phenotype (%) [1]: 36%
- Total Cell Count [1]: 178
- Population Apoptotic (%) [2]: 55%
- Population Fragmented Nuclei (%) [2]: 16%
- Population Healthy Nuclei (%) [2]: 69%
- Population Hoechst High Intensity Objects (%) [2]: 2%
- Population Membrane Permeable-Phenotype (%) [2]: 32%
- Population Mitochondria Different-Phenotype (%) [2]: 24%
- Population Mitotic Cells (%) [2]: 44%
- Population Normal (%) [2]: 97%
- Population Pyknosed Nuclei (%) [2]: 14%
- Population Tubulin-Different-Phenotype (%) [2]: 30%
- Total Cell Count [2]: 126
- Population Apoptotic (%) [3]: 86%
- Population Fragmented Nuclei (%) [3]: 31%
- Population Healthy Nuclei (%) [3]: 27%
- Population Hoechst High Intensity Objects (%) [3]: 6%
- Population Membrane Permeable-Phenotype (%) [3]: 57%
- Population Mitochondria Different-Phenotype (%) [3]: 82%
- Population Mitotic Cells (%) [3]: 13%
- Population Normal (%) [3]: 93%
- Population Pyknosed Nuclei (%) [3]: 41%
- Population Tubulin-Different-Phenotype (%) [3]: 83%
- Total Cell Count [3]: 220
- Population Apoptotic (%) [4]: 82%
- Population Fragmented Nuclei (%) [4]: 21%
- Population Healthy Nuclei (%) [4]: 43%
- Population Hoechst High Intensity Objects (%) [4]: 9%
- Population Membrane Permeable-Phenotype (%) [4]: 53%
- Population Mitochondria Different-Phenotype (%) [4]: 90%
- Population Mitotic Cells (%) [4]: 17%
- Population Normal (%) [4]: 90%
- Population Pyknosed Nuclei (%) [4]: 35%
- Population Tubulin-Different-Phenotype (%) [4]: 95%
- Total Cell Count [4]: 109
- Population Apoptotic (%) [5]: 68%
- Population Fragmented Nuclei (%) [5]: 26%
- Population Healthy Nuclei (%) [5]: 55%
- Population Hoechst High Intensity Objects (%) [5]: 3%
- Population Membrane Permeable-Phenotype (%) [5]: 19%
- Population Mitochondria Different-Phenotype (%) [5]: 22%
- Population Mitotic Cells (%) [5]: 31%
- Population Normal (%) [5]: 96%
- Population Pyknosed Nuclei (%) [5]: 18%
- Population Tubulin-Different-Phenotype (%) [5]: 18%
- Total Cell Count [5]: 181
- Population Apoptotic (%) [6]: 66%
- Population Fragmented Nuclei (%) [6]: 12%
- Population Healthy Nuclei (%) [6]: 67%
- Population Membrane Permeable-Phenotype (%) [6]: 22%
- Population Mitochondria Different-Phenotype (%) [6]: 28%
- Population Mitotic Cells (%) [6]: 33%
- Population Pyknosed Nuclei (%) [6]: 19%
- Population Tubulin-Different-Phenotype (%) [6]: 16%
- Total Cell Count [6]: 128
- Population Apoptotic (%) [7]: 93%
- Population Fragmented Nuclei (%) [7]: 30%
- Population Healthy Nuclei (%) [7]: 25%
- Population Hoechst High Intensity Objects (%) [7]: 13%
- Population Membrane Permeable-Phenotype (%) [7]: 47%
- Population Mitochondria Different-Phenotype (%) [7]: 67%
- Population Mitotic Cells (%) [7]: 6%
- Population Normal (%) [7]: 86%
- Population Pyknosed Nuclei (%) [7]: 44%
- Population Tubulin-Different-Phenotype (%) [7]: 76%
- Total Cell Count [7]: 213
- Population Apoptotic (%) [8]: 91%
- Population Fragmented Nuclei (%) [8]: 19%
- Population Healthy Nuclei (%) [8]: 26%
- Population Hoechst High Intensity Objects (%) [8]: 22%
- Population Membrane Permeable-Phenotype (%) [8]: 56%
- Population Mitochondria Different-Phenotype (%) [8]: 86%
- Population Mitotic Cells (%) [8]: 8%
- Population Normal (%) [8]: 77%
- Population Pyknosed Nuclei (%) [8]: 54%
- Population Tubulin-Different-Phenotype (%) [8]: 91%
- Total Cell Count [8]: 112
- Population Apoptotic (%) [9]: 64%
- Population Fragmented Nuclei (%) [9]: 21%
- Population Healthy Nuclei (%) [9]: 61%
- Population Hoechst High Intensity Objects (%) [9]: 4%
- Population Membrane Permeable-Phenotype (%) [9]: 9%
- Population Mitochondria Different-Phenotype (%) [9]: 12%
- Population Mitotic Cells (%) [9]: 35%
- Population Normal (%) [9]: 95%
- Population Pyknosed Nuclei (%) [9]: 16%
- Population Tubulin-Different-Phenotype (%) [9]: 8%
- Total Cell Count [9]: 240
- Population Apoptotic (%) [10]: 73%
- Population Fragmented Nuclei (%) [10]: 22%
- Population Healthy Nuclei (%) [10]: 56%
- Population Hoechst High Intensity Objects (%) [10]: 2%
- Population Membrane Permeable-Phenotype (%) [10]: 34%
- Population Mitochondria Different-Phenotype (%) [10]: 31%
- Population Mitotic Cells (%) [10]: 26%
- Population Normal (%) [10]: 97%
- Population Pyknosed Nuclei (%) [10]: 21%
- Population Tubulin-Different-Phenotype (%) [10]: 18%
- Total Cell Count [10]: 161
- Population Apoptotic (%) [11]: 96%
- Population Fragmented Nuclei (%) [11]: 45%
- Population Healthy Nuclei (%) [11]: 12%
- Population Hoechst High Intensity Objects (%) [11]: 26%
- Population Membrane Permeable-Phenotype (%) [11]: 45%
- Population Mitochondria Different-Phenotype (%) [11]: 30%
- Population Mitotic Cells (%) [11]: 3%
- Population Normal (%) [11]: 73%
- Population Pyknosed Nuclei (%) [11]: 41%
- Population Tubulin-Different-Phenotype (%) [11]: 40%
- Total Cell Count [11]: 215
- Population Apoptotic (%) [12]: 100%
- Population Fragmented Nuclei (%) [12]: 29%
- Population Healthy Nuclei (%) [12]: 14%
- Population Hoechst High Intensity Objects (%) [12]: 32%
- Population Membrane Permeable-Phenotype (%) [12]: 70%
- Population Mitochondria Different-Phenotype (%) [12]: 90%
- Population Mitotic Cells (%) [12]: 0%
- Population Normal (%) [12]: 67%
- Population Pyknosed Nuclei (%) [12]: 56%
- Population Tubulin-Different-Phenotype (%) [12]: 90%
- Total Cell Count [12]: 105
